{
  "source": "paper PMC3377097",
  "about": "(EMBO Molecular Medicine, 2011)",
  "molecules": {"B1": {"name": "CCL8: recombinant human CCL8 (MCP-2) (protein, UniProt P80075 24-99, looked up)", "C-C motif chemokine 8": "QPDSVSIPITCCFNVINRKIPIQRLESYTRITNIQCPKEAVIFKTKRGKEVCADPKERWVRDSMKHLDQIFQNLKP"}},
  "key": {"[1]": {"test_system": "models of Alzheimer's disease", "settings": "high doses for up to 6 months ref Schilling et al, 2008; cited from earlier work"}, "ApoE3*Leiden mice": {"test_system": "ApoE3*Leiden mice", "test": "Cuff-induced accelerated atherosclerosis", "type": "in vivo"}, "murine QC": {"target": "murine QC (Mus musculus, UniProt Q9CYK2)", "sequence (Q9CYK2 36-362)": "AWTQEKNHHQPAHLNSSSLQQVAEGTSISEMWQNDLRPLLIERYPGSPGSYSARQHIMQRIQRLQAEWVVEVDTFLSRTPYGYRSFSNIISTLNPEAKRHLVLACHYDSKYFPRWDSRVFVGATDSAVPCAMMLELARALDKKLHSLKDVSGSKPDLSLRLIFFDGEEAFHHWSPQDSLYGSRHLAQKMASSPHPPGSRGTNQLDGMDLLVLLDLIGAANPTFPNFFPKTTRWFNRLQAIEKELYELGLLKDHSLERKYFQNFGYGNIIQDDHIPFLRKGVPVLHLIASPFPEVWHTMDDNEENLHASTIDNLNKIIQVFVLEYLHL", "test": "QC inhibition, Ki-values at pH 8", "type": "biochemical"}, "murine isoQC": {"target": "murine isoQC (Mus musculus, UniProt Q8BH73)", "sequence (Q8BH73 whole entry)": "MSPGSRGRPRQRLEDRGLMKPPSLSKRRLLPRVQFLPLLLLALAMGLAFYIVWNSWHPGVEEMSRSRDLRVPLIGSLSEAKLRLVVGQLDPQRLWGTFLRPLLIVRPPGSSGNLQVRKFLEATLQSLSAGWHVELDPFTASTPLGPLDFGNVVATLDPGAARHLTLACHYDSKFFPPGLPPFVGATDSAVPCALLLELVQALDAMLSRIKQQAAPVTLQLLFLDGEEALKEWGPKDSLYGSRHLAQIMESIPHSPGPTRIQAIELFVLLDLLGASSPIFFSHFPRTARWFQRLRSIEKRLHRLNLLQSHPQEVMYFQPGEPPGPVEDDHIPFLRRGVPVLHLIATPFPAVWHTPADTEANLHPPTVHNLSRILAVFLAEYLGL", "test": "isoQC inhibition, Ki-values at pH 8", "type": "biochemical"}, "C57BL/6J mice": {"test_system": "C57BL/6J mice", "test": "Thioglycollate-induced peritonitis", "type": "in vivo", "settings": "oral gavage; for level of ICAM1 and CCR2: cells of the peritoneal lavage"}, "human isoQC": {"target": "human isoQC (Homo sapiens, UniProt Q9NXS2)", "sequence (Q9NXS2 whole entry)": "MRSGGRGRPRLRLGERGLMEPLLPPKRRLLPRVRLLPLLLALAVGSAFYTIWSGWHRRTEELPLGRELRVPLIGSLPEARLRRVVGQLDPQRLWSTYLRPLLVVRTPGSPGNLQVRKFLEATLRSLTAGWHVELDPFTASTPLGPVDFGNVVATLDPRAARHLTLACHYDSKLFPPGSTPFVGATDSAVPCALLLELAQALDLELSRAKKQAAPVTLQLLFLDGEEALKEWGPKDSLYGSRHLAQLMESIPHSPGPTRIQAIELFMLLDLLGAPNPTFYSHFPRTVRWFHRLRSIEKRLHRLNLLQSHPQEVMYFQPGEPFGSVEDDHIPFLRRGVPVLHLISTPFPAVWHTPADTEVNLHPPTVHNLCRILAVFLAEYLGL", "test": "isoQC inhibition, Ki-values at pH 8", "type": "biochemical"}, "[2]": {"test_system": "LPS-stimulated THP-1 cells", "test": "CCL2 expression in LPS-stimulated THP-1 cells", "type": "cell-based, human", "settings": "increasing concentrations"}, "[3]": {"test_system": "human primary macrophages", "test": "pE1-CCL2 secreted from LPS-stimulated primary macrophages", "type": "cell-based", "in_short": "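Human PBMCs were separated on an LSM 1077 density gradient and grown overnight at 37°C and 5% CO2. Adherent monocytes/macrophages were detached with accutase, plated at 1 × 10^5 cells/well and stimulated with 1 µg/ml LPS (E. coli O55:B5) for 24 h. Medium pE1-CCL2 was measured by sandwich ELISA: capture with 25 ng/well goat anti-hMCP-1 (overnight, 4°C), samples 2 h at room temperature, TMB read at 450 nm minus 550 nm.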"}, "[4]": {"test_system": "murine primary macrophages", "test": "pE1-CCL2 secreted from LPS-stimulated primary macrophages", "type": "cell-based", "in_short": "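Blood was drawn by cardiac puncture into heparin from isoflurane-anaesthetised (2%) mice. PBMCs were separated on an LSM 1077 gradient, grown overnight, and adherent cells were detached with accutase and plated at 1 × 10^5 cells/well. Cells were stimulated with 1 µg/ml LPS (E. coli O55:B5) for 24 h. Medium pE1-CCL2 was measured by ELISA with 50 ng/well rabbit anti-mJE capture (coated 4–7 days, 4°C), read at 450 nm minus 550 nm.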"}, "[5]": {"test_system": "LPS-stimulated primary murine glia cells", "test": "total-CCL2 and pE1-CCL2 ELISA of LPS-stimulated primary glia cells", "type": "cell-based", "settings": "varying doses"}, "[6]": {"test_system": "LPS-stimulated primary glia cells", "test": "CCL2 gene expression", "type": "cell-based, murine", "settings": "doses of 0.625 and 2.5 µM", "in_short": "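Primary glia came from newborn C57BL/6J pups at postnatal day 1. Brains were triturated, strained at 100 and 40 µm, and 6 × 10^5 cells were seeded on poly-L-lysine in DMEM/F12 with 5% FBS and 0.05% gentamicin at 37°C and 5% CO2. Medium was renewed at day 7, and cells (about 85% astrocytes, 15% microglia) were used 12 days after seeding. After LPS stimulation, RNA went to random-primed cDNA and SYBR Green qPCR (comparative quantitation), n = 3–4, ANOVA/Tukey.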"}, "THP-1 cells": {"test_system": "THP-1 cells", "test": "TransWell chemotaxis assay", "type": "cell-based, human", "settings": "THP-1 monocytes, 2 h migration", "in_short": "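THP-1 cells were grown in RPMI with 10% FBS and 50 µg/ml gentamicin at 37°C and 5% CO2, with mycoplasma checks. Cells at 1 × 10^6 per 100 µl RPMI1640 went into the upper chamber of 5 µm-pore TransWells, with chemoattractant below and serum-free RPMI as negative control. After 2 h at 37°C, 70 mM EDTA released bound cells (15 min, 37°C). Migrated cells were counted by cell counter or by FACS against 5000 Trucount beads.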"}, "human recombinant DP4": {"target": "human recombinant DP4 (Homo sapiens, UniProt P27487)", "sequence (P27487 whole entry, the tested form may be a part)": "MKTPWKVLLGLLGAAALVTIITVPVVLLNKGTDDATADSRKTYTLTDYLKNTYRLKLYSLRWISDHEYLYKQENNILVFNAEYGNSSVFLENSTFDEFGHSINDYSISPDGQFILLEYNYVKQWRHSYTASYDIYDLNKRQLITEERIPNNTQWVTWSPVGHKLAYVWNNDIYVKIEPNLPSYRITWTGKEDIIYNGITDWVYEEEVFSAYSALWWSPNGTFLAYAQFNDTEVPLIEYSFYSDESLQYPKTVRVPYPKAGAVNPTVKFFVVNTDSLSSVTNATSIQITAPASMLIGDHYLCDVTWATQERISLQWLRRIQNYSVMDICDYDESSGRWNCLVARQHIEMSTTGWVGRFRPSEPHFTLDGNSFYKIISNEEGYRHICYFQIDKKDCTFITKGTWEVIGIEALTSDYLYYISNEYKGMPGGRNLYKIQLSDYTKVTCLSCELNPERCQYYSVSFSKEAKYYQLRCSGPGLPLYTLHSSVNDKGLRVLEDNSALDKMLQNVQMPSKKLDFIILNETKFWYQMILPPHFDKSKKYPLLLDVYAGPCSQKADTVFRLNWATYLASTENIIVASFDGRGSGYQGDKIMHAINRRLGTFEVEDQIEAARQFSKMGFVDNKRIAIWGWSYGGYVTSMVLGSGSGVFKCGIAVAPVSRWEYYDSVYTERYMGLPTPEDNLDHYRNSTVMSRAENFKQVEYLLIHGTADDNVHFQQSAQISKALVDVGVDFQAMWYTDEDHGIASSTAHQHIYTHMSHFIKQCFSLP", "test": "Degradation of MCPs by DP4", "type": "biochemical", "settings": "for N-terminal truncation by recombinant human DP4: 10 µg/ml in 25 mM Tris/HCl pH 7.6; for truncation by DP4: mature state bearing a pE-residue", "in_short": "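Recombinant CCL2, CCL7, CCL8 and CCL13 (Gln- and pGlu-forms) were either pre-incubated with recombinant human QC (0.6 µg/ml) for 2 h at 30°C and then incubated with recombinant human DP4, or incubated with DP4 alone. Truncation products were read by linear-mode MALDI-TOF-MS in positive ion mode over 2000–20,000 amu, summing at least 6 × 100 laser pulses.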"}, "[7]": {"test": "Degradation of CCL2 in human plasma", "type": "in vitro ADME", "settings": "incubation with human plasma", "in_short": "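CCL2(Q1-76) was incubated with human plasma, either directly or after pre-incubation with recombinant human QC. N-terminal cleavage products were read by linear-mode MALDI-TOF-MS in positive ion mode over 2000–20,000 amu, calibrated with insulin and myoglobin. Each spectrum sums at least 6 × 100 laser pulses.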"}, "CCR2": {"target": "CCR2 (Homo sapiens, UniProt P41597)", "sequence (P41597 whole entry)": "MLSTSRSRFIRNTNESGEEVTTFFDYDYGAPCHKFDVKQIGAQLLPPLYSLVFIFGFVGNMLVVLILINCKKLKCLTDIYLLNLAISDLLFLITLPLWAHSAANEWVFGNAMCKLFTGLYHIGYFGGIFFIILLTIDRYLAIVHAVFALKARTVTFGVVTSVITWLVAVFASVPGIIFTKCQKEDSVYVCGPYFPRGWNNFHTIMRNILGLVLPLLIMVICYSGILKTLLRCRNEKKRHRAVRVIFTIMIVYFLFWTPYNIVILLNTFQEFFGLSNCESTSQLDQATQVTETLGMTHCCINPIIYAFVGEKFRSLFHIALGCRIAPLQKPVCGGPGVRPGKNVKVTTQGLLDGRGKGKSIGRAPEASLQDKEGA", "test": "CCR2 receptor internalization assay", "type": "cell-based", "settings": "human THP-1 monocytes, 45 min at 37°C, FACS", "in_short": "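THP-1 cells were maintained in RPMI with 10% FBS and 50 µg/ml gentamicin at 37°C, 5% CO2, and checked for mycoplasma. 6 × 10^5 cells were exposed in serum-free RPMI 1640 to N-terminal CCL2 variant ligands, then harvested into cold PBS. They were Fc-blocked for 10 min at 4°C and stained 30 min at 4°C with PE anti-CCR2 or IgG2B isotype control. After a PBS wash, they were analysed by flow cytometry.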"}, "[8]": {"settings": "2 days after surgery, drinking water 2.4 mg/ml"}},
  "data": [
    {"molecule": "COc1ccc(NC(=S)NCCCn2ccnc2)cc1OC", "note": "[PQ50, 1-(3-(1H-Imidazol-1-yl)propyl)-3-(3,4-dimethoxyphenyl)thiourea]", "values": [
      {"measurement": "toxicity", "setting": "[1]", "result": "without overt signs of toxicity"},
      {"measurement": "area of the media", "setting": "ApoE3*Leiden mice; 2 weeks after surgery", "result": "reduced"},
      {"measurement": "total area within the outer diameter of the vessel segment, area of the interna, number of foam cells", "setting": "ApoE3*Leiden mice; 2 weeks after surgery", "result": "did not affect"},
      {"measurement": "CCL2-immunopositive area", "setting": "ApoE3*Leiden mice; 2 weeks after surgery, treated vs untreated", "result": "did not differ"},
      {"measurement": "reduction of monocytes at the cuffed vessel segments", "setting": "ApoE3*Leiden mice; [8]", "result": 67, "unit": "%"},
      {"measurement": "reduction of total adhering cells at the cuffed vessel segments", "setting": "ApoE3*Leiden mice; [8]", "result": 45, "unit": "%"},
      {"measurement": "Ki", "setting": "murine QC", "result": 170, "unit": "nM"},
      {"measurement": "Ki", "setting": "murine isoQC", "result": 246, "unit": "nM"},
      {"measurement": "gene expression of CCL2, CCL7, IL-6 and TNF-alpha in cells of the peritoneal lavage", "setting": "C57BL/6J mice", "result": "without changing"},
      {"measurement": "number of monocytes after stimulation with thioglycollate", "setting": "C57BL/6J mice", "result": "reduced the number of monocytes"},
      {"measurement": "level of ICAM1 and CCR2", "setting": "C57BL/6J mice", "result": "unchanged"},
      {"measurement": "Ki", "setting": "human isoQC", "result": 236, "unit": "nM"}
    ]},
    {"molecule": "CCCOc1ccc(C2C(=O)NC(=O)N2c2ccc3[nH]cnc3c2)cc1", "note": "(centres unmarked) [PQ529, 1-(1H-benzo[d]imidazol-5-yl) -5-(4-propoxyphenyl) imidazolidine-2,4-dione]", "values": [
      {"measurement": "CCL2 expression", "setting": "[2]", "result": "did not show an effect"},
      {"measurement": "pE^1-CCL2 secreted", "setting": "[3]", "result": "reduced"},
      {"measurement": "pE^1-CCL2 secreted", "setting": "[4]", "result": "reduced"},
      {"measurement": "concentration of pE^1-CCL2", "setting": "[5]", "result": "decreased the concentration of pE^1-CCL2 dose-dependently"},
      {"measurement": "CCL2 mRNA", "setting": "[6]", "result": "slight but significant increase"},
      {"measurement": "gene expression of CCL2, CCL7, IL-6 and TNF-alpha in cells of the peritoneal lavage", "setting": "C57BL/6J mice", "result": "without changing"},
      {"measurement": "number of monocytes after stimulation with thioglycollate", "setting": "C57BL/6J mice", "result": "reduced the number of monocytes"},
      {"measurement": "level of ICAM1 and CCR2", "setting": "C57BL/6J mice", "result": "unchanged"}
    ]},
    {"molecule": "CCL2(D^3-76): DP4-cleavage product of CCL2", "values": [
      {"measurement": "monocyte attraction (chemotaxis)", "setting": "THP-1 cells", "result": "shift to higher concentrations needed to elicit chemotaxis"}
    ]},
    {"molecule": "CCL2(Q^1-76): recombinant human CCL2 possessing an N-terminal glutaminyl residue (immature form)", "values": [
      {"measurement": "N-terminal truncation by recombinant human DP4", "setting": "human recombinant DP4", "result": "susceptible to cleavage"}
    ]},
    {"molecule": "CCL2(pE^1-76): mature human CCL2 with N-terminal pyroglutamate residue", "values": [
      {"measurement": "N-terminal degradation in human plasma", "setting": "[7]", "result": "completely resistant to cleavage"},
      {"measurement": "monocyte attraction (chemotaxis)", "setting": "THP-1 cells", "result": "highest efficacy"},
      {"measurement": "CCR2 internalization", "setting": "CCR2", "result": "most potent"},
      {"measurement": "N-terminal truncation by recombinant human DP4", "setting": "human recombinant DP4", "result": "prevented N-terminal truncation"}
    ]},
    {"molecule": "CCL7: recombinant human CCL7, MCP family member", "values": [
      {"measurement": "truncation by DP4", "setting": "human recombinant DP4", "result": "protected against truncation"}
    ]},
    {"molecule": "CCL13: recombinant human CCL13, MCP family member", "values": [
      {"measurement": "truncation by DP4", "setting": "human recombinant DP4", "result": "protected against truncation"}
    ]},
    {"molecule": "B1", "values": [
      {"measurement": "truncation by DP4", "setting": "human recombinant DP4", "result": "protected against truncation"}
    ]}
  ]
}
